Source: ChEMBL document CHEMBL1649547, “Telavancin disrupts the functional integrity of the bacterial membrane through targeted interaction with the cell wall precursor lipid II” (Antimicrob Agents Chemother, 2009)
In brackets after ≈: the same amount, converted by molar mass. Activity calls are given as the source filed them. The rule behind the calls is not given here.

How the values were obtained:
Staphylococcus aureus [1] = experiment: Antibacterial activity against Staphylococcus aureus; format: functional
Outline: (§1)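 MIC determined with commercially manufactured dry-form panels; the organisms were grown in cation-adjusted Mueller-Hinton II broth.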

Staphylococcus aureus [2] = experiment: Antibacterial activity against Staphylococcus aureus assessed as induction of bacterial membrane depolarization at 8 ug/ml by flow cytometry; format: functional
Outline: (§2)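 Membrane potential was measured with DiOC2(3) flow cytometry. Early-exponential cultures (A625 = 0.3) in cation-adjusted MHB were diluted to 106 CFU/ml and dosed in 5-ml aliquots at 37°C with shaking. Samples were stained 5 min with 30 µM DiOC2(3) (final). 5,000 events per sample were collected. The red/green fluorescence ratio was gated against a CCCP-depolarized population. The endpoint was 90 min unless noted.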

Staphylococcus aureus [3] = experiment: Antibacterial activity against Staphylococcus aureus grown in MHB medium assessed as induction of bacterial membrane depolarization at 2 to 32 ug/ml by flow cytometry; format: functional, organism-based
Outline: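 MHB-grown S. aureus either kept in MHB or washed and resuspended in cation-containing PBS, then equilibrated 10 min at 37°C before telavancin 2–32 µg/ml. Time course of depolarization measured by DiOC2(3) flow cytometry (final 30 µM, 5 min stain, red/green ratio). Three independent experiments.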

Staphylococcus aureus [4] = experiment: Antibacterial activity against daptomycin-nonsusceptible Staphylococcus aureus MED2034; format: functional; outline: as §1
Staphylococcus aureus [5] = experiment: Antibacterial activity against Staphylococcus aureus assessed as induction of bacterial membrane depolarization by flow cytometry; format: functional, organism-based
Outline: (§3)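 S. aureus ATCC 29213 grown in MHB at 37°C to A625 = 0.3, diluted to 10^6 CFU/ml in MHB. Compound added to 5 ml aliquots, shaking water bath at 37°C, usually 90 min endpoint. Samples mixed 1:1 with DiOC2(3) (final 30 µM) and stained 5 min. Flow cytometry of 5,000 events, red/green ratio; depolarized gate set from CCCP. IC50 from four-parameter sigmoidal fit.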

Staphylococcus aureus [6] = experiment: Antibacterial activity against vancomycin-intermediate Staphylococcus aureus ATCC 700699; format: functional; outline: as §1
Staphylococcus aureus [7] = experiment: Antibacterial activity against Staphylococcus aureus assessed as induction of bacterial cell lysis at 8 to 32 ug/ml by turbidity assay; format: functional, organism-based
Outline: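 S. aureus ATCC 33591 was grown in cation-adjusted MHB to early exponential phase (A625 = 0.3). 5-ml aliquots received compound at the final concentration and were incubated in a shaking 37°C water bath. Lysis was followed by turbidity. Cells were also imaged by microscopy at 0, 2 and 6 h, scoring at least 30 cells per condition. Lysostaphin served as the lysis control. Means ± SD of three independent experiments.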

Staphylococcus aureus [8] = experiment: Inhibition of bacterial cell wall precursor lipid 2 synthesis in Staphylococcus aureus assessed as induction of membrane depolarization at 32 ug/ml by flow cytometry in presence of D-cycloserine; format: functional; design: scale not given: the % may be the effect or the level left
Outline: (§4)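 Cells then exposed to telavancin 32 µg/ml for 15 min (nisin 2 µg/ml, 5 min). DiOC2(3) flow cytometry. Percent depolarization expressed relative to samples without pretreatment.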

Staphylococcus aureus [9] = experiment: Antibacterial activity against Staphylococcus aureus in presence of 0.5 mM D-Ala-D-Ala; format: functional
Staphylococcus aureus [10] = experiment: Antibacterial activity against Staphylococcus aureus assessed as change in cellular membrane integrity at 8 to 32 ug/ml up to 6 hrs by spectrophotometry; format: functional, organism-based
Outline: (§5)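 S. aureus ATCC 33591 grown in MHB to early exponential phase (A625 = 0.3). 5 ml aliquots treated at final concentration, shaking water bath at 37°C. Turbidity read by spectrophotometer. Lysis also scored by microscopy: intact cells dark, lysed cells transparent; imaged at 0, 2 and 6 h, at least 30 cells per condition. Lysostaphin as lysis control. Three independent experiments.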

Staphylococcus aureus [11] = experiment: Antibacterial activity against Staphylococcus aureus in presence of 5 mM D-Ala-D-Ala; format: functional
Staphylococcus aureus [12] = experiment: Antibacterial activity against Staphylococcus aureus assessed as induction of bacterial membrane depolarization at 32 ug/ml by flow cytometry; format: functional; outline: as §3
Staphylococcus aureus [13] = experiment: Antibacterial activity against Staphylococcus aureus assessed as induction of bacterial membrane depolarization at 32 ug/ml by flow cytometry in presence of 5 mM D-Ala-D-Ala; format: functional
Outline: (§6)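 S. aureus at 10^6 CFU/ml in MHB at 37°C. dKAA tripeptide (0.05, 0.5 or 5 mM) added before telavancin (8 or 32 µg/ml), 60 min reading. DiOC2(3) staining (final 30 µM, 5 min), flow cytometry of 5,000 events, red/green fluorescence ratio; depolarized gate defined with CCCP-treated cells.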

Staphylococcus aureus [14] = experiment: Antibacterial activity against heterogeneous vancomycin-intermediate Staphylococcus aureus ATCC 700698 assessed as induction of bacterial membrane depolarization at 32 ug/ml by flow cytometry; format: functional
Outline: (§7)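 Strains with resistance phenotypes tested in the DiOC2(3) flow-cytometric depolarization assay. Cells at 10^6 CFU/ml in MHB at 37°C, dye final 30 µM, 5 min stain, 5,000 events, red/green ratio. Percent depolarization followed over time.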

Staphylococcus aureus [15] = experiment: Antibacterial activity against methicillin-resistant Staphylococcus aureus ATCC 33591; format: functional; outline: as §1
Staphylococcus aureus [16] = experiment: Antibacterial activity against Staphylococcus aureus in presence of 0.05 mM D-Ala-D-Ala; format: functional
Staphylococcus aureus [17] = experiment: Antibacterial activity against Staphylococcus aureus assessed as induction of bacterial membrane depolarization at 8 ug/ml by flow cytometry in presence of 0.05 mM D-Ala-D-Ala; format: functional; outline: as §6
Staphylococcus aureus [18] = experiment: Antibacterial activity against Staphylococcus aureus assessed as induction of bacterial membrane depolarization at 8 ug/ml by flow cytometry in presence of 0.5 mM D-Ala-D-Ala; format: functional; outline: as §6
Staphylococcus aureus [19] = experiment: Antibacterial activity against Staphylococcus aureus assessed as induction of bacterial membrane depolarization at 32 ug/ml by flow cytometry in presence of 0.5 mM D-Ala-D-Ala; format: functional; outline: as §6
Staphylococcus aureus [20] = experiment: Antibacterial activity against vancomycin-intermediate Staphylococcus aureus ATCC 700699 assessed as induction of bacterial membrane depolarization at 32 ug/ml by flow cytometry; format: functional; outline: as §7
Staphylococcus aureus [21] = experiment: Antibacterial activity against daptomycin-nonsusceptible Staphylococcus aureus MED2034 assessed as induction of bacterial membrane depolarization at 32 ug/ml by flow cytometry; format: functional; outline: as §2
Staphylococcus aureus [22] = experiment: Inhibition of bacterial cell wall precursor lipid 2 synthesis in Staphylococcus aureus assessed as induction of membrane depolarization at 32 ug/ml by flow cytometry in presence of bacitracin; format: functional; design: scale not given: the % may be the effect or the level left; outline: as §4
Staphylococcus aureus [23] = experiment: Antibacterial activity against Staphylococcus aureus assessed as induction of bacterial membrane depolarization at 8 ug/ml by flow cytometry in presence of 5 mM D-Ala-D-Ala; format: functional; outline: as §6
Staphylococcus aureus [24] = experiment: Antibacterial activity against Staphylococcus aureus assessed as bacterial count at 8 to 32 ug/ml by turbidity assay; format: functional; outline: as §5
Staphylococcus aureus [25] = experiment: Antibacterial activity against Staphylococcus aureus assessed as induction of bacterial membrane depolarization at 32 ug/ml by flow cytometry in presence of 0.05 mM D-Ala-D-Ala; format: functional; outline: as §6
Staphylococcus aureus [26] = experiment: Inhibition of bacterial cell wall precursor lipid 2 synthesis in Staphylococcus aureus assessed as induction of membrane depolarization at 32 ug/ml by flow cytometry in presence of fosfomycin; format: functional; design: scale not given: the % may be the effect or the level left; outline: as §4
Cell membrane = experiment: Binding affinity to cell membrane of Staphylococcus aureus grown in MHB medium at 8 ug/ml by scintillation counting relative to control
Outline: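 S. aureus at 10^8 CFU/ml in MHB or PBS at 37°C, exposed to [14C]telavancin 8 µg/ml over 2 h. At each time point, cells collected on 0.2-µm filter plate, dried overnight at 37°C, and scintillation counted. Three independent experiments.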

Staphylococcus aureus [27] = experiment: Antibacterial activity against Staphylococcus aureus assessed as induction of bacterial cell lysis at 8 to 32 ug/ml by spectrophotometry; format: functional, organism-based; outline: as §5
Staphylococcus aureus [28] = experiment: Antibacterial activity against heterogeneous vancomycin-intermediate Staphylococcus aureus ATCC 700698; format: functional

Molecule `CCCCCCCCCCNCCN[C@@]1(C)C[C@H](O[C@H]2[C@H](Oc3c4cc5cc3Oc3ccc(cc3Cl)[C@H](O)[C@@H](NC(=O)O)C(=O)N[C@@H](CC(N)=O)C(=O)N[C@H]5C(=O)N[C@H]3C(=O)N[C@H](C(=O)N[C@H](C(=O)O)c5cc(O)c(CNCP(=O)(O)O)c(O)c5-c5cc3ccc5O)[C@H](O)c3ccc(c(Cl)c3)O4)O[C@H](CO)[C@@H](O)[C@@H]2O)O[C@@H](C)[C@H]1O` has an MIC (Staphylococcus aureus [1]) of 8 mg/L (≈ 4.78 µM) and an Activity (Staphylococcus aureus [2]) of 35%.
`CCCCCCCCCCO` [DECANOL] was tested, and the MIC (Staphylococcus aureus [1]) was 128 mg/L (≈ 809 µM) and the Activity (Staphylococcus aureus [3]) was “Active”.
`CCCCCCCCCC(=O)N[C@@H](Cc1c[nH]c2ccccc12)C(=O)N[C@H](CC(N)=O)C(=O)N[C@@H](CC(=O)O)C(=O)N[C@@H]1C(=O)NCC(=O)N[C@@H](CCCN)C(=O)N[C@@H](CC(=O)O)C(=O)N[C@H](C)C(=O)N[C@@H](CC(=O)O)C(=O)NCC(=O)N[C@H](CO)C(=O)N[C@@H]([C@H](C)CC(=O)O)C(=O)N[C@@H](CC(=O)c2ccccc2N)C(=O)O[C@@H]1C` showed an MIC (Staphylococcus aureus [4]) of 4 mg/L (≈ 2.47 µM).
With `CN[C@H](CC(C)C)C(=O)N[C@H]1C(=O)N[C@@H](CC(N)=O)C(=O)N[C@H]2C(=O)N[C@H]3C(=O)N[C@H](C(=O)N[C@H](C(=O)O)c4cc(O)cc(O)c4-c4cc3ccc4O)[C@H](O)c3ccc(c(Cl)c3)Oc3cc2cc(c3O[C@@H]2O[C@H](CO)[C@@H](O)[C@H](O)[C@H]2O[C@H]2C[C@](C)(N)[C@H](O)[C@H](C)O2)Oc2ccc(cc2Cl)[C@H]1O` [VANCOMYCIN] the IC50 (Staphylococcus aureus [5]) was over 96 mg/L, the MIC (Staphylococcus aureus [6]) was 8 mg/L (≈ 5.52 µM) and the Activity (Staphylococcus aureus [7]) was “inactive”.
For `CCCCCCCCCCNCCN[C@@]1(C)C[C@H](O[C@H]2[C@H](Oc3c4cc5cc3Oc3ccc(cc3Cl)[C@@H](O)[C@@H](NC(=O)[C@@H](CC(C)C)NC)C(=O)N[C@@H](CC(N)=O)C(=O)N[C@H]5C(=O)N[C@H]3C(=O)N[C@H](C(=O)N[C@H](C(=O)O)c5cc(O)c(CNCP(=O)(O)O)c(O)c5-c5cc3ccc5O)[C@H](O)c3ccc(c(Cl)c3)O4)O[C@H](CO)[C@@H](O)[C@@H]2O)O[C@@H](C)[C@H]1O` [TELAVANCIN], the Activity (Staphylococcus aureus [8]) was 38%, the MIC (Staphylococcus aureus [9]) was 1 mg/L and the Activity (Staphylococcus aureus [10]) was “inactive”. For the same molecule, the MIC (Staphylococcus aureus [11]) was 4 mg/L, the Activity (Staphylococcus aureus [12]) was 94% and the MIC (Staphylococcus aureus [1]) was 0.25 mg/L (≈ 0.142 µM). The Activity (Staphylococcus aureus [13]) was 14%, the Activity (Staphylococcus aureus [14]) was 78% and the MIC (Staphylococcus aureus [15]) was at most 0.5 mg/L. The Activity (Staphylococcus aureus [3]) was “Active”, the MIC (Staphylococcus aureus [16]) was 0.5 mg/L and the Activity (Staphylococcus aureus [17]) was 33%. The Activity (Staphylococcus aureus [5]) was “Dose-dependent effect”, the IC50 (Staphylococcus aureus [5]) was 3.6 mg/L (≈ 2.05 µM) and the Activity (Staphylococcus aureus [18]) was 17%. It also gave an MIC (Staphylococcus aureus [6]) of 0.5 mg/L (≈ 0.285 µM), an Activity (Staphylococcus aureus [2]) of 49% and an Activity (Staphylococcus aureus [19]) of 19%. The Activity (Staphylococcus aureus [20]) was 61%, the Activity (Staphylococcus aureus [21]) was 77% and the Activity (Staphylococcus aureus [22]) was 27%. The Activity (Staphylococcus aureus [23]) was 7%, the log10CFU/ml (Staphylococcus aureus [24]) was 3 and the Activity (Staphylococcus aureus [25]) was 68%. For the same molecule, the Activity (Staphylococcus aureus [26]) was 29%, the fold change (FC) (Cell membrane) was 2.8 and the MIC (Staphylococcus aureus [4]) was at most 0.5 mg/L. The Activity (Staphylococcus aureus [27]) was “inactive” and the MIC (Staphylococcus aureus [28]) was at most 0.5 mg/L.
